Columns and labels:
[1] = target: T1, Prostaglandin G/H synthase 1 (Ovis aries, UniProt P05979); test: Inhibition of ovine Prostaglandin G/H synthase 1
T1 sequence (P05979 whole entry): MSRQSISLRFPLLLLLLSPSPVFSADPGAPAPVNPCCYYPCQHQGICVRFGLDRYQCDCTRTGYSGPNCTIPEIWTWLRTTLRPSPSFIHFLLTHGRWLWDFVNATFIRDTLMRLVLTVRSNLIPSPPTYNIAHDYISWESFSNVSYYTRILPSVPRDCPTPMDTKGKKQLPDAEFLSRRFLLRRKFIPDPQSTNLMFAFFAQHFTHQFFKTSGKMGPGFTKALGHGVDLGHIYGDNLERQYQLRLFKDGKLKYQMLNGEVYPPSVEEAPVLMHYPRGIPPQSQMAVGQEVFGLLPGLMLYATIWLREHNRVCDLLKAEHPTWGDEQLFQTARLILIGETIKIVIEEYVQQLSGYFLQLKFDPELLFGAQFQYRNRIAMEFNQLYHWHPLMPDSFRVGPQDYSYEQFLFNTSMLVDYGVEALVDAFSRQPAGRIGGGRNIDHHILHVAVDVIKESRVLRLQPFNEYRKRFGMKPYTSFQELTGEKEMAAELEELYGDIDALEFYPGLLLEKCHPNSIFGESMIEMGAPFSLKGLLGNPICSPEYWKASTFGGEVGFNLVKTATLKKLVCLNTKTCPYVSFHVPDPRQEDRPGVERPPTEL
Method in brief: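 Ovine COX-1 with heme in 0.1 M Tris-HCl pH 8.0, 5 mM EDTA, 2 mM phenol. Test drug from DMSO stock at 0.001–100 μM final, preincubated 5 min at 37 °C. Arachidonic acid added, stopped with 1 M HCl after 2 min. IC50 from concentration–inhibition curve, duplicate determinations.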

[2] = species on record: Rattus norvegicus; test: Percent inhibition of analgesic activity in a rat model 4% NaCl-induced abdominal constriction assay at 30 min; assay type: functional, Abdomen
Method in brief: (§1)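 Male Sprague-Dawley rats given test compound orally at 5 mg/kg. Writhing (abdominal constriction) induced by 4% NaCl. Inhibition of writhing scored at 30 or 60 min after dosing. Mean ± SEM, n = 4-6.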

[3] = species on record: Rattus norvegicus; test: Percent inhibition of analgesic activity in a rat model 4% NaCl-induced abdominal constriction assay at 60 min; assay type: functional, Abdomen; method in brief: as §1
[4] = target: T2, Prostaglandin G/H synthase 2 (Rattus norvegicus) (UniProt P35355)
T2 sequence (whole entry): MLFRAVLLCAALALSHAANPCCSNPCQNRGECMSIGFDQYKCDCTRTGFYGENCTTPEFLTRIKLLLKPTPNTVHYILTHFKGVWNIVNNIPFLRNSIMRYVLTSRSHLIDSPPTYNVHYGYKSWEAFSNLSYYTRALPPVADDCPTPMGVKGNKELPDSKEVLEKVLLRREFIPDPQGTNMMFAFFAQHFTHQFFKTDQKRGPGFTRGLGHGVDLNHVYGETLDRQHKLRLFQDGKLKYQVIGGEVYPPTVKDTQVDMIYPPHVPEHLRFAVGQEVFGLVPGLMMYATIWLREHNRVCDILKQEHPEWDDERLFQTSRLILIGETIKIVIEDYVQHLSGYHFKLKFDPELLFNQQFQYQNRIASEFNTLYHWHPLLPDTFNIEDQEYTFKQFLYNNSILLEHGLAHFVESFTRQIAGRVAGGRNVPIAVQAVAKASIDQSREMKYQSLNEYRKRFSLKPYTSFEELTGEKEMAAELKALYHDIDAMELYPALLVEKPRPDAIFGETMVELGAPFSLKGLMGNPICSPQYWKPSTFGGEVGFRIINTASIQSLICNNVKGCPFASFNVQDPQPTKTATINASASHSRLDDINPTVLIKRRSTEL

Compound	IC50 [1]	ID50 [4]	Inhibition [2]	Inhibition [3]
CS(=O)(=O)c1ccc(-c2c(-c3ccccc3)cc(-c3ccc([N+](=O)[O-])cc3)oc2=O)cc1	> 100 µM			
CSc1ccc(-c2cc(-c3ccc(F)cc3)c(-c3ccc(S(C)(=O)=O)cc3)c(=O)o2)cc1	> 100 µM			
Cc1ccc(-c2cc(-c3ccc(S(C)(=O)=O)cc3)c(-c3ccccc3)c(=O)o2)cc1	> 100 µM			
Cc1ccc(-c2cc(-c3ccccc3)c(-c3ccc(S(C)(=O)=O)cc3)c(=O)o2)cc1	> 100 µM			
CS(=O)(=O)c1ccc(-c2cc(-c3ccccc3)oc(=O)c2-c2ccccc2)cc1	> 100 µM			
CS(=O)(=O)c1ccc(-c2c(-c3ccccc3)cc(-c3ccc(O)cc3)oc2=O)cc1	> 100 µM			
CS(=O)(=O)c1ccc(-c2c(-c3ccccc3)cc(-c3ccc(F)cc3)oc2=O)cc1	> 100 µM			
COc1ccc(-c2cc(-c3ccccc3)c(-c3ccc(N=[N+]=[N-])cc3)c(=O)o2)cc1	> 100 µM	5.6 mg/kg	47.2%	55.5%
COc1ccc(-c2cc(-c3ccc(S(C)(=O)=O)cc3)c(-c3ccncc3)c(=O)o2)cc1	> 100 µM	21.4 mg/kg	58.3%	55%
CS(=O)(=O)c1ccc(-c2c(-c3ccccc3)cc(-c3ccc(C(F)(F)F)cc3)oc2=O)cc1	> 100 µM			
Cc1ccc(-c2cc(C(F)(F)F)nn2-c2ccc(S(N)(=O)=O)cc2)cc1 [CELECOXIB]			69.33%	
COc1ccc(-c2cc(-c3ccccc3)c(-c3ccc(S(C)(=O)=O)cc3)c(=O)o2)cc1	> 100 µM	19.2 mg/kg	37.5%	69%
CCOc1ccc(-c2cc(-c3ccccc3)c(-c3ccc(S(C)(=O)=O)cc3)c(=O)o2)cc1	> 100 µM	5.6 mg/kg	58.3%	75%
CCc1ccc(-c2cc(-c3ccccc3)c(-c3ccc(S(C)(=O)=O)cc3)c(=O)o2)cc1	> 100 µM			
CS(=O)(=O)c1ccc(-c2cc(-c3ccccc3)c(-c3ccccc3)c(=O)o2)cc1	> 100 µM			

Second part, led by results:

IC50 [1]	ID50 [4]	Compound	Inhibition [2]	Inhibition [3]
31.5 µM		COc1ccc(-c2cc(-c3ccc(S(C)(=O)=O)cc3)c(-c3ccccc3)c(=O)o2)cc1		
32.5 µM		CS(=O)(=O)c1ccc(-c2c(-c3ccccc3)cc(-c3ccc(N)cc3)oc2=O)cc1		
10.7 µM		COc1ccc(-c2cc(-c3ccc(S(C)(=O)=O)cc3)c(-c3ccc(F)cc3)c(=O)o2)cc1		
> 100 µM		CCOc1ccc(-c2cc(-c3ccccc3)c(-c3ccc(N=[N+]=[N-])cc3)c(=O)o2)cc1		
0.15 µM		COc1ccc(-c2cc(-c3ccc(S(C)(=O)=O)cc3)c(-c3cccnc3)c(=O)o2)cc1		
> 100 µM		CS(=O)(=O)c1ccc(-c2cc(-c3ccccc3)oc(=O)c2-c2ccncc2)cc1		
> 100 µM		CS(=O)(=O)c1ccc(-c2c(-c3ccccc3)cc(-c3ccccc3)oc2=O)cc1		
3.2 µM		CCOc1ccc(-c2cc(-c3ccc(F)cc3)c(-c3ccc(S(C)(=O)=O)cc3)c(=O)o2)cc1		
> 100 µM		CCc1ccc(-c2cc(-c3ccc(S(C)(=O)=O)cc3)c(-c3ccccc3)c(=O)o2)cc1		
1.07 µM		CCOc1ccc(-c2cc(-c3ccc(S(C)(=O)=O)cc3)c(-c3ccc(F)cc3)c(=O)o2)cc1		
20 µM		COc1ccc(-c2cc(-c3ccc(F)cc3)c(-c3ccc(S(C)(=O)=O)cc3)c(=O)o2)cc1		
37.7 µM	7.9 mg/kg	CSc1ccc(-c2cc(-c3ccccc3)c(-c3ccc(S(C)(=O)=O)cc3)c(=O)o2)cc1	72%	64.7%
0.44 µM		COc1ccc(-c2cc(-c3cccnc3)c(-c3ccc(S(C)(=O)=O)cc3)c(=O)o2)cc1		
31.2 µM		CSc1ccc(-c2cc(-c3ccc(S(C)(=O)=O)cc3)c(-c3ccccc3)c(=O)o2)cc1		
25.3 µM		CS(=O)(=O)c1ccc(-c2cc(-c3ccc(C(F)(F)F)cc3)oc(=O)c2-c2ccccc2)cc1		
30 µM		CSc1ccc(-c2cc(-c3ccccc3)c(-c3ccc(N=[N+]=[N-])cc3)c(=O)o2)cc1		
31.6 µM		CCOc1ccc(-c2cc(-c3ccc(S(C)(=O)=O)cc3)c(-c3ccccc3)c(=O)o2)cc1		
3.2 µM		CS(=O)(=O)c1ccc(-c2cc(-c3ccccc3)oc(=O)c2-c2cccnc2)cc1		
11 µM		CS(=O)(=O)c1ccc(-c2cc(-c3ccc(F)cc3)oc(=O)c2-c2ccccc2)cc1		
3 µM		CS(=O)(=O)c1ccc(-c2c(-c3cccnc3)cc(-c3ccccc3)oc2=O)cc1		
